Hits are enriched below; roughly 1.9% of the tested compounds scored in any of these assays.
LANA-H2A inh = blockers of LANA interaction with H2A/H2B – biochemical, FP readout, HTS, primary screen; cell-free LANA-H2A/H2B peptide, fluorescence polarization; inhibition, % (concentration not given with the values); 320,000 tested, 0.6% active; AID 2629, 2010; in the data active = inhibition mostly above about 10%, no sharp cut-off; inactive = mostly below about 6.7%
Runt-CBFb FRET = inhibitors of RUNX1 Runt–CBFb binding, primary screen, biochemical, FRET, Cerulean-Runt, Venus-CBFb, uHTS; Cerulean-Runt/Venus-CBFb FRET ratio 530/480, 1 h; Runt-related transcription factor 1 (Homo sapiens) + Core-binding factor subunit beta …; inhibition, % at 20 µM; 220,000 tested, 0.46% active;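 active = inhibition over about 50% at 20 µM in the single-dose screen, limit read from the data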;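 note: 0% = DMSO wells and 100% = excess unlabeled CBFb competitor control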
Target sequence (Q01196 whole entry, looked up): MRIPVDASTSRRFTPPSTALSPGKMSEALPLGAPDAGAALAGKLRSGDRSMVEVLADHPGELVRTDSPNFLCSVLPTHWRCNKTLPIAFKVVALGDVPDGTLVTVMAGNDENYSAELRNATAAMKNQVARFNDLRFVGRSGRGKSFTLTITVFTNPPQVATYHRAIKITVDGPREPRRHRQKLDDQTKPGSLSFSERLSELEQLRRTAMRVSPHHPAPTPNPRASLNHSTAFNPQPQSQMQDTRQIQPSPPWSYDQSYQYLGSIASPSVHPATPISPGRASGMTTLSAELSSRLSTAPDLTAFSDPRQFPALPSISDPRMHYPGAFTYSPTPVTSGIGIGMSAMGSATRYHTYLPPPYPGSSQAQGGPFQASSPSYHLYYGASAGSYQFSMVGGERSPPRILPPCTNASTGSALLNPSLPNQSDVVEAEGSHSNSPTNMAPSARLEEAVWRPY
Target sequence (Q13951 whole entry, looked up): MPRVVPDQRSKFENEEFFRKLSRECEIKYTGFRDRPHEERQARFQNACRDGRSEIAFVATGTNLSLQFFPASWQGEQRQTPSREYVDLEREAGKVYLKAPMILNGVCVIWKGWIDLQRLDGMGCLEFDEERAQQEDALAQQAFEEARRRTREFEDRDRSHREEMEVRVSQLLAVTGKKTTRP
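Reagent – Venus-CBFb binding partner, 100 nM · Assay system – Cerulean-tagged RUNX1 Runt domain (FRET donor) fusion protein · Input – 100 nM per protein · Incubation – two 1 h room-temperature incubations shielded from light · Measured by – FRET fluorescence · Medium – Tris buffer pH 7.5 with salts and BSA · Benchmarks – unlabeled CBFb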
RanGTP-Imp inh = inhibitors of RanGTP-importin-beta interaction, primary screen, biochemical, FRET, CFP-Ran, YFP-importin-beta, homogeneous; Ran GTPase (GTP-bound) - importin-beta complex; 300,000 tested, 1.1% active; inhibition, % (no concentration beside the values); AID 2216, 2009; cell-free CFP-Ran/YFP-importin-beta FRET ratio;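 active = more than half of the replicate wells show a fall in the fluorescence ratio signal beyond about 16%, limit read from the data, passing the limit was not always enough; inconclusive = exactly half of the replicate wells pass the set limit; inactive = fewer than half of replicates pass the limit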;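 note: 0% = DMSO wells and 100% = Ran loaded with GDP instead of GTP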
CaV13 FRET inh = Primary screen for inhibitors of IQ motif and Ca2+-dependent inactivation inhibitor domain binding in CACNA1D, Förster resonance energy transfer in living cells, …; HEK cells, CFP/YFP FRET ICDI-IQ, plate reader, 10 min; percent FRET-ratio fall versus neutral wells; inhibition, % at 12.3 µM; 340,000 tested, 0.098% active;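 active = mean replicate inhibition of at least 30% and at least 1% of replicates passing that level; inconclusive = only one of the two criteria is met; inactive = neither criterion is met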;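 note: 0% = median of the neutral control wells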
Runt-SMMHC FRET = inhibitors of RUNX1 Runt–CBFb-SMMHC binding, primary screen, biochemical, FRET, Cerulean-Runt, Venus-CBFb-SMMHC, uHTS | 220,000 tested, 0.74% active | Cerulean-Runt/Venus-CBFb-SMMHC FRET ratio 530/480, 1 h | AID 1434, 2008 | Runt-related transcription factor 1 (Homo sapiens) + Core-binding factor subunit beta … | inhibition, % at 20 µM;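 active = mean inhibition across duplicate retests at 20 µM reaching about 50%, limit read from the data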;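 note: 0% = DMSO wells and 100% = wells with excess untagged CBFb-SMMHC; inhibitors lower the FRET ratio by blocking Runt binding to CBFb-SMMHC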
HDAC3 inhib = HDAC3 deacetylase inhibitors, primary screen, biochemical, fluorescence, cell-free homogeneous | Histone deacetylase 3 (Homo sapiens), O15379 | recombinant HDAC3, fluorogenic peptide/trypsin coupled | inhibition, % at 8.3 µM | 320,000 tested, 0.15% active | AID 2718, 2010; in the data active = inhibition above about 26%, passing the limit was not always enough; inconclusive = no clear call, values can overlap the other calls
Runt-CBFb TRFRET = inhibitors of RUNX1 Runt–CBFb binding, biochemical, TR-FRET. shares compounds with Runt-CBFb FRET. TR-FRET RUNX1 Runt domain-CBFb binding. inhibition, % at 20 µM. 480 tested, 20% active. AID 1502, 2009; in the data active = inhibition above about 40%
The depositor's hits bear a star; u = inconclusive; x = not tested or not shown.

SMILES	LANA-H2A inh	Runt-CBFb FRET	RanGTP-Imp inh	CaV13 FRET inh	Runt-SMMHC FRET	HDAC3 inhib	Runt-CBFb TRFRET
NS(=O)(=O)c1ccc(N/C=C\C(=O)c2ccc3ccccc3c2)cc1	-3	50*	-3	-2	-62	1	44*
c1cncc(COC2CCCN(Cc3nc(-c4cccs4)no3)C2)c1 (stereo not given)	-5	0	0	-12	-3	6	x
CC(c1ccccc1C(O)c1ccccc1)N(C)C (stereo not given)	0	57*	3	-9	0	0	-14
CN1/C(=C\C(=O)c2cccnc2)Sc2ccccc21	-8	66*	10	-7	51*	u	14
Cc1cc(C2(c3ccc(O)c(C)c3)OC(=O)c3ccccc32)ccc1O	-3	-2	u	-4	-5	7	x
CCOc1ccc(C2N(c3cc(C)on3)C(=O)C3CCCN32)cc1OC (stereo not given)	-1	-1	-4	-8	5	u	x
CN1C(=O)C(Cl)(Cl)C(=O)c2ccccc21	x	54*	3	x	55	x	5
Cc1ccc(/C=c2\sc3nc(-c4ccco4)nn3c2=O)o1	0	53*	12	x	29	-2	88*
CCC(C)CCN1C(Nc2ccccc2)=NC[C@@H]1CC(C)C (stereo not given in full)	3	x	0	-10	x	-7	x
COc1ccc(S(=O)(=O)NCCCN2CCOCC2)c2ccccc12	6	2	3	-11	1	-1	x
Nc1ncnc(Sc2ncccn2)c1[N+](=O)[O-]	x	62*	0	1	10	x	1
CCc1c(C)c(C#N)c2nc3ccccc3n2c1Nc1c(C)n(C)n(-c2ccccc2)c1=O	0	56*	40*	-5	92*	0	24
COc1ccc2nc(NC(=O)c3sc4nc(C)cc(C)c4c3N)sc2c1	-14	65*	7	27	31	-2	13
O=C(CCS(=O)(=O)c1cccs1)N1CCN(c2ccc(F)cc2)CC1	-3	-1	1	-4	-5	4	x
O=C(O)c1ccc(-n2c(-c3cc(-c4ccco4)[nH]n3)n[nH]c2=S)cc1	4	53*	u	-6	53	10	81*
CC(C)N1CCc2c(sc(N)c2C#N)C1	-23	59*	68*	-5	142*	u	-3
COCCN1C=C(C(=O)OC)C(c2ccc(OC)c(OC)c2)C(C(=O)OC)=C1	-2	12	6	-8	39	-11	x
Cc1cc(C)c2nc(-c3cccnc3)cc(C(=O)NC(C)c3cnn(C)c3C)c2c1 (stereo not given)	-4	1	-2	11	-3	-26	x
COC(=O)c1cc(=O)nc2sc(-c3ccc(F)cc3)nn12	1	52*	0	x	5	7	22
O=C(Nc1nc(-c2ccncc2)cs1)C1c2ccccc2Oc2ccccc21	-5	0	4	-5	1	-2	x
COc1ccc(S(=O)(=O)N(C)c2ccc(C(=O)NCc3ccccn3)cc2)cc1OC	1	x	1	-6	x	3	x

High-throughput results: PubChem BioAssay, several laboratories
